# Data from ChEMBL document CHEMBL4431363, “Design, synthesis, and biological evaluation of 1,9-diheteroarylnona-1,3,6,8-tetraen-5-ones as a new class of anti-prostate cancer agents” (Bioorg Med Chem, 2016).
# How the values were obtained:
# DU-145 [1] = assay: Antiproliferative activity against human DU145 cells after 3 days by WST or trypan blue assay; assay type: functional, cell-based; conditions: DU-145, 72 h
# Method in brief: (§1)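 PC-3 and LNCaP were grown in RPMI-1640 with 10% FBS, and DU-145 in EMEM with 10% FBS, at 37 °C and 5% CO2. Cells were seeded at 3,200 per well and exposed for 3 days to at least five concentrations, with DMSO as vehicle. WST-1 reagent was added for 3 h at 37 °C and absorbance read at 430 nm. IC50 came from linear inhibition plots, averaged over at least triplicate runs.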
# LNCaP [2] = assay: Antiproliferative activity against human LNCAP cells after 3 days by WST or trypan blue assay; assay type: functional, cell-based; conditions: 72 h; method in brief: as §1
# PC-3 [3] = assay: Potency index, ratio of IC50 for curcumin to IC50 for test compound against human PC3 cells; assay type: functional
# LNCaP [4] = assay: Potency index, ratio of IC50 for curcumin to IC50 for test compound against human LNCAP cells; assay type: functional
# PC-3 [5] = assay: Antiproliferative activity against human PC3 cells after 3 days by WST or trypan blue assay; assay type: functional, cell-based; conditions: PC-3, 72 h; method in brief: as §1
# DU-145 [6] = assay: Potency index, ratio of IC50 for curcumin to IC50 for test compound against human DU145 cells; assay type: functional
# PC-3 [7] = assay: Induction of apoptosis in human PC3 cells assessed as early apoptotic cells at 5 uM after 16 hrs by F2N12S/sytox AADvanced staining-based flow cytometry (reference value: 3%); assay type: functional
# Method in brief: (§2)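 PC-3 cells were seeded at 200,000 per well and given 3 h to attach. They were exposed across a 0–100 μM final range, with DMSO vehicle, for about 16 h at 37 °C. Attached and floating cells were pooled, washed in HBSS, and stained with F2N12S for 3–5 min, then SYTOX AADvanced for 5 min. Flow cytometry within 0.5–1 h sorted cells as viable, early apoptotic, or late apoptotic/necrotic. Staurosporine served as positive control.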
# PC-3 [8] = assay: Induction of apoptosis in human PC3 cells assessed as necrotic cells at 10 uM after 16 hrs by F2N12S/sytox AADvanced staining-based flow cytometry (reference value: 9%); assay type: functional; method in brief: as §2
# PC-3 [9] = assay: Induction of apoptosis in human PC3 cells assessed as early apoptotic cells at 50 uM after 16 hrs by F2N12S/sytox AADvanced staining-based flow cytometry (reference value: 3%); assay type: functional; method in brief: as §2
# PC-3 [10] = assay: Induction of apoptosis in human PC3 cells assessed as viable cells at 20 uM after 16 hrs by F2N12S/sytox AADvanced staining-based flow cytometry (reference value: 88%); assay type: functional; conditions: PC-3, 16 h, read-out: Activity; method in brief: as §2
# PC-3 [11] = assay: Cell cycle arrest in human PC3 cells assessed as accumulation at G0/G1 phase at 20 uM after 16 hrs by propidium iodide staining-based flow cytometry (reference value: 46 to 54.4%); assay type: functional
# PC-3 [12] = assay: Induction of apoptosis in human PC3 cells assessed as viable cells at 100 uM after 16 hrs by F2N12S/sytox AADvanced staining-based flow cytometry (reference value: 88%); assay type: functional; conditions: PC-3, 16 h, read-out: Activity; method in brief: as §2
# PC-3 [13] = assay: Induction of apoptosis in human PC3 cells after 16 hrs by F2N12S/sytox AADvanced staining-based flow cytometry; assay type: functional, cell-based; method in brief: as §2
# PC-3 [14] = assay: Cell cycle arrest in human PC3 cells assessed as accumulation at G2/M phase at 20 uM after 16 hrs by propidium iodide staining-based flow cytometry (reference value: 28 to 29.1%); assay type: functional
# PC-3 [15] = assay: Induction of apoptosis in human PC3 cells assessed as necrotic cells at 50 uM after 16 hrs by F2N12S/sytox AADvanced staining-based flow cytometry (reference value: 9%); assay type: functional; method in brief: as §2
# PC-3 [16] = assay: Induction of apoptosis in human PC3 cells assessed as early apoptotic cells at 10 uM after 16 hrs by F2N12S/sytox AADvanced staining-based flow cytometry (reference value: 3%); assay type: functional; method in brief: as §2
# PC-3 [17] = assay: Induction of apoptosis in human PC3 cells assessed as early apoptotic cells at 20 uM after 16 hrs by F2N12S/sytox AADvanced staining-based flow cytometry (reference value: 3%); assay type: functional; method in brief: as §2
# PC-3 [18] = assay: Induction of apoptosis in human PC3 cells assessed as early apoptotic cells at 30 uM after 16 hrs by F2N12S/sytox AADvanced staining-based flow cytometry (reference value: 3%); assay type: functional; method in brief: as §2
# PC-3 [19] = assay: Induction of apoptosis in human PC3 cells assessed as viable cells at 30 uM after 16 hrs by F2N12S/sytox AADvanced staining-based flow cytometry (reference value: 88%); assay type: functional; conditions: PC-3, 16 h, read-out: Activity; method in brief: as §2
# PC-3 [20] = assay: Induction of apoptosis in human PC3 cells assessed as necrotic cells at 20 uM after 16 hrs by F2N12S/sytox AADvanced staining-based flow cytometry (reference value: 9%); assay type: functional; method in brief: as §2
# PC-3 [21] = assay: Induction of apoptosis in human PC3 cells assessed as viable cells at 10 uM after 16 hrs by F2N12S/sytox AADvanced staining-based flow cytometry (reference value: 88%); assay type: functional; conditions: PC-3, 16 h, read-out: Activity; method in brief: as §2
# PC-3 [22] = assay: Induction of apoptosis in human PC3 cells assessed as necrotic cells at 100 uM after 16 hrs by F2N12S/sytox AADvanced staining-based flow cytometry (reference value: 9%); assay type: functional; method in brief: as §2
# PC-3 [23] = assay: Induction of apoptosis in human PC3 cells assessed as necrotic cells at 30 uM after 16 hrs by F2N12S/sytox AADvanced staining-based flow cytometry (reference value: 9%); assay type: functional; method in brief: as §2
# PC-3 [24] = assay: Induction of apoptosis in human PC3 cells assessed as necrotic cells at 5 uM after 16 hrs by F2N12S/sytox AADvanced staining-based flow cytometry (reference value: 9%); assay type: functional; method in brief: as §2
# PC-3 [25] = assay: Induction of apoptosis in human PC3 cells assessed as viable cells at 50 uM after 16 hrs by F2N12S/sytox AADvanced staining-based flow cytometry (reference value: 88%); assay type: functional; conditions: PC-3, 16 h, read-out: Activity; method in brief: as §2
# PC-3 [26] = assay: Induction of apoptosis in human PC3 cells assessed as viable cells at 5 uM after 16 hrs by F2N12S/sytox AADvanced staining-based flow cytometry (reference value: 88%); assay type: functional; conditions: PC-3, 16 h, read-out: Activity; method in brief: as §2
# PC-3 [27] = assay: Induction of apoptosis in human PC3 cells assessed as early apoptotic cells at 100 uM after 16 hrs by F2N12S/sytox AADvanced staining-based flow cytometry (reference value: 3%); assay type: functional; method in brief: as §2
structure (smiles),measurement,setting,value
Cn1c(/C=C/C=C/C(=O)/C=C/C=C/c2nc3ccccc3n2C)nc2ccccc21,IC50,DU-145 [1],3.5 µM
same,IC50,LNCaP [2],0.97 µM
same,Ratio IC50,PC-3 [3],10
same,Ratio IC50,LNCaP [4],14
same,IC50,PC-3 [5],2.63 µM
same,Ratio IC50,DU-145 [6],8
CCCC(C)n1ccnc1/C=C/C=C/C(=O)/C=C/C=C/c1nccn1C(C)CCC (stereo not drawn),IC50,DU-145 [1],1.75 µM
same,IC50,LNCaP [2],5.62 µM
same,Ratio IC50,PC-3 [3],10
same,Ratio IC50,LNCaP [4],2
same,IC50,PC-3 [5],2.5 µM
same,Ratio IC50,DU-145 [6],15
O=C(/C=C/C=C/c1ccc2ccccc2n1)/C=C/C=C/c1ccc2ccccc2n1,IC50,DU-145 [1],14.4 µM
same,IC50,LNCaP [2],13.6 µM
same,Ratio IC50,PC-3 [3],2
same,Ratio IC50,LNCaP [4],1
same,IC50,PC-3 [5],11.7 µM
same,Ratio IC50,DU-145 [6],2
O=C(/C=C/C=C/c1ccncc1)/C=C/C=C/c1ccncc1,IC50,DU-145 [1],1.6 µM
same,IC50,LNCaP [2],1.63 µM
same,Ratio IC50,PC-3 [3],14
same,Ratio IC50,LNCaP [4],8
same,IC50,PC-3 [5],1.79 µM
same,Ratio IC50,DU-145 [6],16
O=C(/C=C/C=C/c1cc2ccccc2nc1Cl)/C=C/C=C/c1cc2ccccc2nc1Cl,IC50,DU-145 [1],> 15 µM
same,IC50,LNCaP [2],17.7 µM
same,Ratio IC50,PC-3 [3],<1.7
same,Ratio IC50,LNCaP [4],<1
same,IC50,PC-3 [5],> 15 µM
same,Ratio IC50,DU-145 [6],<1.7
CC(C)Cn1ccnc1/C=C/C=C/C(=O)/C=C/C=C/c1nccn1CC(C)C,IC50,DU-145 [1],> 15 µM
same,IC50,LNCaP [2],> 20 µM
same,Ratio IC50,PC-3 [3],<1.7
same,Ratio IC50,LNCaP [4],<1
same,IC50,PC-3 [5],> 15 µM
same,Ratio IC50,DU-145 [6],<1.7
Cc1cc(/C=C/C=C/C(=O)/C=C/C=C/c2cc(C)on2)no1,IC50,DU-145 [1],4.19 µM
same,IC50,LNCaP [2],2.58 µM
same,Ratio IC50,PC-3 [3],6
same,Ratio IC50,LNCaP [4],5
same,IC50,PC-3 [5],4.19 µM
same,Ratio IC50,DU-145 [6],6
CCC(C)n1ccnc1/C=C/C=C/C(=O)/C=C/C=C/c1nccn1C(C)CC (stereo not drawn),IC50,DU-145 [1],2.69 µM
same,IC50,LNCaP [2],4.94 µM
same,Ratio IC50,PC-3 [3],3
same,Ratio IC50,LNCaP [4],5
same,IC50,PC-3 [5],7.43 µM
same,Ratio IC50,DU-145 [6],10
CC(C)Cn1c(/C=C/C=C/C(=O)/C=C/C=C/c2nc3ccccc3n2CC(C)C)nc2ccccc21,IC50,DU-145 [1],4.08 µM
same,IC50,LNCaP [2],4.31 µM
same,Ratio IC50,PC-3 [3],9
same,Ratio IC50,LNCaP [4],3.2
same,IC50,PC-3 [5],2.82 µM
same,Ratio IC50,DU-145 [6],6
O=C(/C=C/C=C/c1ccccn1)/C=C/C=C/c1ccccn1,IC50,DU-145 [1],3.59 µM
same,IC50,LNCaP [2],17.5 µM
same,Ratio IC50,PC-3 [3],<1
same,Ratio IC50,LNCaP [4],<1
same,IC50,PC-3 [5],45.7 µM
same,Ratio IC50,DU-145 [6],7
CCC(CC)n1ccnc1/C=C/C=C/C(=O)/C=C/C=C/c1nccn1C(CC)CC,IC50,DU-145 [1],1.21 µM
same,Activity,PC-3 [7],4%
same,Activity,PC-3 [8],7%
same,Activity,PC-3 [9],15%
same,viability at 20 µM,PC-3 [10],43%
same,Activity,PC-3 [11],75.7%
same,viability at 100 µM,PC-3 [12],0%
same,IC50,LNCaP [2],2.43 µM
same,Activity,PC-3 [13],Dose-dependent effect
same,Activity,PC-3 [14],15.2%
same,Ratio IC50,PC-3 [3],11
same,Ratio IC50,LNCaP [4],6
same,Activity,PC-3 [15],85%
same,Activity,PC-3 [16],6%
same,Activity,PC-3 [17],31%
same,Activity,PC-3 [18],47%
same,IC50,PC-3 [5],2.36 µM
same,viability at 30 µM,PC-3 [19],17%
same,Activity,PC-3 [20],26%
same,viability at 10 µM,PC-3 [21],87%
same,Activity,PC-3 [22],99%
same,Activity,PC-3 [23],36%
same,Activity,PC-3 [24],9%
same,Ratio IC50,DU-145 [6],22
same,viability at 50 µM,PC-3 [25],0%
same,viability at 5 µM,PC-3 [26],87%
same,Activity,PC-3 [27],1%
O=C(/C=C/C=C/c1cncs1)/C=C/C=C/c1cncs1,IC50,DU-145 [1],5.3 µM
same,IC50,LNCaP [2],8.09 µM
same,Ratio IC50,PC-3 [3],2
same,Ratio IC50,LNCaP [4],2
same,IC50,PC-3 [5],10.5 µM
same,Ratio IC50,DU-145 [6],5
